Experimental data taken from ChEMBL document CHEMBL1129373, “Synthesis and evaluation of pregnane derivatives as inhibitors of human testicular 17 alpha-hydroxylase/C17,20-lyase” (J Med Chem, 1996).

Experiments:
[1] = molecular target: T1, Steroid 17-alpha-hydroxylase/17,20 lyase (Homo sapiens, UniProt P05093); assay: Inhibition of human testicular steroid 17-alpha-hydroxylase
T1 sequence (P05093 whole entry): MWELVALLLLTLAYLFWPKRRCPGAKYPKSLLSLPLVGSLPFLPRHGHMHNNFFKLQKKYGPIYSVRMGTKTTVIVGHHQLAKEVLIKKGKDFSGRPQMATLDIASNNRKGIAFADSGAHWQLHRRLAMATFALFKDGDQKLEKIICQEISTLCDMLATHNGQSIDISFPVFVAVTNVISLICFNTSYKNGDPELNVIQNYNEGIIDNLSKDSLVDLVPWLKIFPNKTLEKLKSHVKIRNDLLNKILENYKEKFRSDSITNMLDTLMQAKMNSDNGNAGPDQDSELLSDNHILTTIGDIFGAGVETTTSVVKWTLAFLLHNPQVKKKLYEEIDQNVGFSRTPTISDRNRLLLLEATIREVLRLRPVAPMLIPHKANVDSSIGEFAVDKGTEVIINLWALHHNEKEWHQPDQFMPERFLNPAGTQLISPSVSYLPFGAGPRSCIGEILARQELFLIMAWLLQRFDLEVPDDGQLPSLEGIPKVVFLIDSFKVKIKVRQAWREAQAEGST
How it was run: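 Human testicular microsomes (from orchidectomy testes, stored −70 °C, diluted in 0.1 M phosphate buffer; ca. 90 μg protein) incubated with [7-³H]pregnenolone (400 nM), NADPH-generating system and four to five inhibitor concentrations, pH 7.4, under oxygen, 5 min, 34 °C. Reverse-phase HPLC with radioactivity counting; hydroxylase activity from conversion to 17α-hydroxypregnenolone plus DHEA. IC50 by nonlinear regression; duplicates, repeated at least once.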

[2] = molecular target: T1, Steroid 17-alpha-hydroxylase/17,20 lyase; assay: Inhibition of human testicular C17,20-lyase, cytochrome P450 17A1; No inhibition

C[C@@H](O)C1CCC2C3CC=C4C[C@@H](O)CC[C@]4(C)C3CC[C@@]21C (stereo partly specified)
IC50 ([1]; read-out: IC50): 0.18 µM

C[C@@H](C=O)C1CCC2C3CCC4=CC(=O)CC[C@]4(C)C3CC[C@@]21C (stereo partly specified)
IC50 ([1]; read-out: IC50): 0.23 µM

CC(=O)C1=CCC2C3CC=C4C[C@@H](O)CC[C@]4(C)C3CC[C@]12C (stereo partly specified)
IC50 ([1]; read-out: IC50): 0.51 µM

C[C@@H](O)C1CCC2C3CCC4=CC(=O)CC[C@]4(C)C3CC[C@@]21C (stereo partly specified)
IC50 ([1]; read-out: IC50): 0.49 µM

C[C@]12CCC3C(CC=C4C[C@@H](O)CC[C@@]43C)C1CCC2[C@]1(C)CO1 (stereo partly specified)
IC50 ([1]; read-out: IC50): 0.73 µM

CC(=O)C1=CCC2C3CCC4=CC(=O)CC[C@]4(C)C3CC[C@]12C (stereo partly specified)
IC50 ([1]; read-out: IC50): 1.77 µM

C[C@]12CC[C@H](O)CC1=CCC1C2CC[C@]2(C)/C(=N/N)CCC12 (stereo partly specified)
IC50 ([1]; read-out: IC50): 6.48 µM

C/C(=N/O)C1=CCC2C3CC=C4C[C@@H](O)CC[C@]4(C)C3CC[C@]12C (stereo partly specified)
IC50 ([1]; read-out: IC50): 0.016 µM

C#C[C@]1(O)CCC2C3CCC4=CC(=O)CC[C@]4(C)C3CC[C@@]21C (stereo partly specified)
IC50 [2]: Not Active
IC50 [1]: No inhibition

C/C(C#N)=C1/CCC2C3CCC4=CC(=O)CC[C@]4(C)C3CC[C@]12C (stereo partly specified)
IC50 ([1]; read-out: IC50): 1.22 µM

CC(O)C1CCC2C3CC=C4C[C@@H](O)CC[C@]4(C)C3CC[C@]12C (stereo partly specified)
IC50 ([1]; read-out: IC50): 0.72 µM

C/C(=N\N(C)C)C1CCC2C3CC=C4C[C@@H](O)CC[C@]4(C)C3CC[C@]12C (stereo partly specified)
IC50 [2]: Not Active
IC50 [1]: No inhibition

C[C@H](N)[C@H]1CC[C@H]2[C@@H]3CC=C4C[C@@H](O)CC[C@]4(C)[C@H]3CC[C@]12C
IC50 ([1]; read-out: IC50): 89.8 µM

C=CC1CCC2C3CC=C4C[C@@H](O)CC[C@]4(C)C3CC[C@]12C (stereo partly specified)
IC50 ([1]; read-out: IC50): 2.88 µM

CN(C=O)C1CCC2C3CCC4=CC(=O)CC[C@]4(C)C3CC[C@@]21C (stereo partly specified)
IC50 ([1]; read-out: IC50): 0.8 µM

C[C@@H](C#N)C1CCC2C3CCC4=CC(=O)CC[C@]4(C)C3CC[C@@]21C (stereo partly specified)
IC50 ([1]; read-out: IC50): 1.1 µM

C[C@]12CC[C@H](O)CC1=CCC1C2CC[C@]2(C)/C(=N/O)CCC12 (stereo partly specified)
IC50 ([1]; read-out: IC50): 13.5 µM

C[C@@H](/C=N/O)[C@H]1CC[C@H]2[C@@H]3CCC4=CC(=O)CC[C@]4(C)[C@H]3CC[C@]12C
IC50 ([1]; read-out: IC50): 5.98 µM

C[C@@H](O)[C@H]1CC[C@H]2[C@@H]3CCC4=CC(=O)CC[C@]4(C)[C@H]3CC[C@]12C
IC50 ([1]; read-out: IC50): 2.84 µM

C/C(=N\N)[C@H]1CC[C@H]2[C@@H]3CC=C4C[C@@H](O)CC[C@]4(C)[C@H]3CC[C@]12C
IC50 ([1]; read-out: IC50): 9.98 µM

C/C(=N\N(C)C)C1=CCC2C3CC=C4C[C@@H](O)CC[C@]4(C)C3CC[C@]12C (stereo partly specified)
IC50 ([1]; read-out: IC50): 43.7 µM

C[C@@H](N)[C@H]1CC[C@H]2[C@@H]3CC=C4C[C@@H](O)CC[C@]4(C)[C@H]3CC[C@]12C
IC50 ([1]; read-out: IC50): 9.8 µM

C/C(=N/O)C1CCC2C3CC=C4C[C@@H](O)CC[C@]4(C)C3CC[C@]12C (stereo partly specified)
IC50 ([1]; read-out: IC50): 0.53 µM

C#CC1CCC2C3CC=C4C[C@@H](O)CC[C@]4(C)C3CC[C@]12C (stereo partly specified)
IC50 ([1]; read-out: IC50): 3.56 µM
